Bioassay records from PubChem BioAssay.
TRPC6 inh – inhibitors of mouse TRPC6 channel; actives 1.1% (n = 310,000); HEK293-TRPC6, membrane potential dye, ACh-evoked depolarization; active compounds read low; Q61143; B-score at 10 µM;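 active means B-score under library mean minus 3 SD, initial fluorescence not abnormally high, positive integrated signal ratio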;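 further: B-score derived from integrated fluorescence ratio over the kinetic read; more negative B-score means stronger inhibition of depolarization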
Target sequence (Q61143 whole entry, looked up): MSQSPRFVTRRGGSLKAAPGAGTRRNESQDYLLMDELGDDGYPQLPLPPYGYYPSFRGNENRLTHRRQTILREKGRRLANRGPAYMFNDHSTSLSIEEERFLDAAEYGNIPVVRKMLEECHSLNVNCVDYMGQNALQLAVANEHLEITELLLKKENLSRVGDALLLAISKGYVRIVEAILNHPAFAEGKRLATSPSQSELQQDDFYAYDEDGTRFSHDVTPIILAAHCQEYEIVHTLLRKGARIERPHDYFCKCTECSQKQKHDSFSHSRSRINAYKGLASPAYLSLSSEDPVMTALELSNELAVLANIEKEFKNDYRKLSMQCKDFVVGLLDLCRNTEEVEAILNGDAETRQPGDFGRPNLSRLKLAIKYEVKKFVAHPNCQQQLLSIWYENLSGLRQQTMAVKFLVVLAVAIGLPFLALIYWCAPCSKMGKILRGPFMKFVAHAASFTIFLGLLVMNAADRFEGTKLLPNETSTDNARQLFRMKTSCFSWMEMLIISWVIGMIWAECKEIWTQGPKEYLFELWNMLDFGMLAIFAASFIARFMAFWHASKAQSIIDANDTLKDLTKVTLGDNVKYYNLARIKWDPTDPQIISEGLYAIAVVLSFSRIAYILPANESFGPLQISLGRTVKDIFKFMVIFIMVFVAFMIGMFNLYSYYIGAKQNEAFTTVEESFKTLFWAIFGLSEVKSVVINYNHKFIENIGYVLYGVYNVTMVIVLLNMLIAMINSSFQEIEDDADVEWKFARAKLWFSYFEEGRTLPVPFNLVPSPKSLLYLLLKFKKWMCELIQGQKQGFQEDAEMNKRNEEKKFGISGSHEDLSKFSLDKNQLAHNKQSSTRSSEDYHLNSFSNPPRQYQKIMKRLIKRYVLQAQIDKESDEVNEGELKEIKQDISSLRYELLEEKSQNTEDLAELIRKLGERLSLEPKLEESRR
TRPC4 potent – TRPC4 (mouse) allosteric potentiation | HEK293 TRPC4beta/mu-opioid, DAMGO EC20, Fluo-4 Ca2+ flux; active compounds read high | AID 2227 | Q9QUQ5 | actives 0.42% (n = 310,000) | B-score at 10 µM;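 active means B-score of calcium response area above 5 SD of library B-scores, with initial fluorescence ratio within 5 SD of library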
TRPC4 inh – inhibitors of mouse TRPC4 channel; Q9QUQ5; HEK293 TRPC4beta/mu-opioid, DAMGO-evoked Fluo4 calcium flux; active compounds read low; B-score at 10 µM; actives 0.39% (n = 300,000); AID 2247;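 active means B-score over 3 SD under the library average, no early fluorescence shift, positive overall ratio signal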
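test system = HEK293 cells with stable TRPC4beta plus mu-opioid receptor expression | detection = Fluo4 Ca2+ flux fluorescence | read-out = integrated fluorescence ratio relative to baseline, converted to per-well B score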
TRPC6 activator – activators of mouse TRPC6 channel; HEK293-TRPC6 membrane potential dye fluorescence; active compounds read high; B-score at 10 µM; actives 0.13% (n = 310,000); AID 2550;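 active means B-score of the integrated fluorescence ratio above library mean plus 3 SD, and starting fluorescence ratio within library mean plus 5 SD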;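 further: higher score means more depolarization so channel activation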
TRPC4 act – TRPC4 (mouse) channel activation; actives 0.49% (n = 310,000); B-score at 10 µM; AID 2237; HEK293 TRPC4beta/mu-opioid, Fluo4 calcium fluorescence; active compounds read high;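 active means B-score above 5 SD of library B-scores, and initial fluorescence ratio not above library mean plus 5 SD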;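 further: positive B-score marks a calcium rise read as TRPC4 activation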
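Technique: kinetic Fluo4 calcium fluorescence; Test system: TRPC4beta and mu-opioid receptor HEK293 stable cells; Measure: B-scored integrated calcium fluorescence ratio; Benchmarks: low control buffer alone, high control maximal DAMGO; Schedule: 45 min room-temperature Fluo4 loading, 110 s read.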
TRPC4 sel inh 2 – second check of whether TRPC6 inhibitors also affect mouse TRPC4. shares compounds with TRPC6 inh. HEK293 TRPC4/MOR, membrane potential dye fluorescence; channel activated by saturating DAMGO dose. AID 2776. inhibition, % at 10 µM. actives 42% (n = 920);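 active means compounds whose fluorescence signal differed from control wells by over 3 SD, either direction, in both duplicate plates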
TRPC4 spec – mouse TRPC4 off-target activity of TRPC6 inhibitors; shares compounds with TRPC6 inh; HEK293 TRPC4/mu-opioid, membrane potential fluorescence; activity change, negative = inhibition, % at 10 µM; actives 61% (n = 920);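 active means rise or fall in signal beyond 3 SD of buffer-only wells in both replicate plates, either sign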;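 further: integrated kinetic ratio of fluorescence range over baseline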
HEK293 MPD ctr 2-1 – parental HEK293 nonspecific activity of TRPC6 inhibitors, second screen; shares compounds with TRPC6 inh; signal change vs control, % at 10 µM; actives 31% (n = 920); AID 2779; parental HEK293 membrane potential dye fluorescence; maximal acetylcholine challenge after compound addition;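 active means membrane potential signal moving either way by over 3 SD of the maximum-effect control, in both duplicate plates, meaning non-specific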
HEK293 MPD ctr-1 – checks TRPC6 inhibitor effects in parental HEK293 cells; shares compounds with TRPC6 inh; parental HEK293 membrane potential dye fluorescence; membrane potential signal change, % at 10 µM; actives 60% (n = 920); AID 2780;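 active means membrane potential signal shifting up or down by more than 3 SD of buffer-only wells, on both duplicate plates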
HEK293 MPD ctr-2 – counter-screen for TRPC6 modulators: effect in parental HEK293 cells | shares compounds with TRPC6 inh | membrane potential dye fluorescence | membrane potential signal change, % at 10 µM | actives 51% (n = 2,400) | AID 488924;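 active means membrane potential signal moves up or down beyond 5 SD from buffer-only wells, on both duplicate plates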
HEK293 MPD ctr 2-2 – second check of TRPC6 modulator effects in parental HEK293 cells | shares compounds with TRPC6 inh | membrane potential dye fluorescence; after compound, maximal acetylcholine stimulation | inhibition, % at 10 µM | actives 14% (n = 2,400);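 active means membrane potential signal drops by more than 5 SD from the mean control signal, in both duplicate plates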
TRPC4/MOR mod – selectivity of TRPC6 modulators against mouse TRPC4; actives 69% (n = 2,400); percent change from control (negative = decrease, positive = increase), % at 10 µM; shares compounds with TRPC6 inh; HEK293 TRPC4/mu-opioid, membrane potential fluorescence;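 active means membrane potential signal moved up or down beyond 5 SD of buffer control wells, in both duplicate plates, actives on both sides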
TRPC4 ctr inh 2 – second selectivity test of TRPC6 modulators against mouse TRPC4; actives 55% (n = 2,400); AID 488928; HEK293 TRPC4/mu-opioid, membrane potential dye fluorescence; stimulated with maximal-effect DAMGO; inhibition, % at 10 µM; shares compounds with TRPC6 inh;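 active means drop in membrane potential signal beyond 5 SD of the control wells in both duplicate plates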;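 further: TRPC4 counter screen for TRPC6 hits run under conditions tuned for TRPC6 not TRPC4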
TRPC6 block conf – mouse TRPC6 inhibitor confirmation; AID 488960; shares compounds with TRPC6 inh; HEK293-TRPC6, membrane potential dye, ACh-evoked depolarization; actives 43% (n = 3,300); inhibition, % at 10 µM;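 active means fluorescence ratio falls more than 5 SD below the full-stimulation control mean, in both duplicate runs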;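 further: integrated fluorescence ratio of peak minus minimum over baseline after agonist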
TRPC6 act conf – confirmation of mouse TRPC6 activators; shares compounds with TRPC6 inh; HEK293-TRPC6 membrane potential dye fluorescence, FDSS; activation, % at 10 µM; actives 11% (n = 2,800);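 active means ratio signal rise beyond 5 SD above unstimulated control wells' mean, seen in both duplicate runs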
Of the large screens only hits and unclear results are named; the others gave an inactive call (follow-up assays come after a bar, where shown). In the library only some 2.3% were active in any assay of this set; here they are far more common.

CCc1ccc(NCc2ccc(OC)c(Cn3ccnc3)c2)cc1	TRPC6 inh -5.4 | HEK293 MPD ctr-2 inactive | HEK293 MPD ctr 2-2 inactive | TRPC4/MOR mod -10% | TRPC4 ctr inh 2 52% | TRPC6 block conf 40% | TRPC6 act conf inactive
COc1ccc(CNc2ccc(Cl)cc2)cc1Cn1ccnc1	TRPC6 inh -5.2 | HEK293 MPD ctr-2 inactive | HEK293 MPD ctr 2-2 inactive | TRPC4/MOR mod inactive | TRPC4 ctr inh 2 56% | TRPC6 block conf inactive | TRPC6 act conf inactive
Brc1ccccc1OCCNCc1ccccc1	none
Cc1ccc(C)c(OCCC(=O)OCC(=O)NCc2ccc(F)cc2)c1	none
COc1ccc(C2NC(=O)c3sc4nc(C)c(C(C)=O)c(-c5ccc(Cl)cc5)c4c3N2)cc1 (stereo not given)	none
O=C1c2ccccc2C(=O)c2c(NCCCN(CCO)CCO)cccc21	TRPC6 inh -13 | HEK293 MPD ctr-2 -304% | HEK293 MPD ctr 2-2 90% | TRPC4/MOR mod -49% | TRPC4 ctr inh 2 80% | TRPC6 block conf 76% | TRPC6 act conf inactive
CC12CCC(=O)N1C(C(=O)OCC(=O)Nc1sccc1C#N)CS2 (stereo not given)	none
COCCCNC(=S)N1CCCN(c2nc3cc(C)c(C)cc3cc2C#N)CC1	TRPC6 inh -5.2 | HEK293 MPD ctr-2 inactive | HEK293 MPD ctr 2-2 inactive | TRPC4/MOR mod inactive | TRPC4 ctr inh 2 inactive | TRPC6 block conf 60%
CCN(CC)CCCNc1cc(C)nc2cc(-c3cccs3)nn12	TRPC6 inh -7.5 | HEK293 MPD ctr-2 -416% | HEK293 MPD ctr 2-2 inactive | TRPC4/MOR mod -62% | TRPC4 ctr inh 2 52% | TRPC6 block conf 44% | TRPC6 act conf inactive
CC1CCN(CCCCOc2ccc(C(C)(C)C)cc2)CC1	none
CN(C)/C=C/C(=O)c1ccc(OCCN(C)c2ccccn2)cc1	TRPC6 inh -6.7 | TRPC4 sel inh 2 46% | TRPC4 spec 37% | HEK293 MPD ctr 2-1 inactive | HEK293 MPD ctr-1 inactive | TRPC6 block conf inactive | TRPC6 act conf inactive
O=[N+]([O-])c1cccc(C(=Nc2cccc(Cl)c2)NO)c1	TRPC6 inh -8.8 | TRPC4 sel inh 2 inactive | TRPC4 spec inactive | HEK293 MPD ctr 2-1 inactive | HEK293 MPD ctr-1 inactive | TRPC6 block conf inactive | TRPC6 act conf inactive
CCOC(=O)CNS(=O)(=O)c1ccc(S(=O)(=O)N2CCCC2)cc1	TRPC6 inh -7.85 | TRPC4 sel inh 2 inactive | TRPC4 spec inactive | HEK293 MPD ctr 2-1 inactive | HEK293 MPD ctr-1 inactive | TRPC6 block conf inactive | TRPC6 act conf inactive
NCC(O)(c1ccc(Cl)cc1)c1ccc(Cl)cc1	TRPC6 inh -6.3 | HEK293 MPD ctr-2 inactive | HEK293 MPD ctr 2-2 inactive | TRPC4/MOR mod inactive | TRPC4 ctr inh 2 40% | TRPC6 block conf inactive | TRPC6 act conf inactive
CCC1CN(C(=O)NCc2ccc(F)cc2)c2cc(C)ccc2O1 (stereo not given)	none
OC(C#CCN1CCCCC1)c1ccccc1 (stereo not given)	none
CC(C)N1CC(C(=O)Nc2cc(Cl)cc(Cl)c2)CC1=O (stereo not given)	none
CCOC(=O)C1CCN(C(=O)C(C)c2ccc([N+](=O)[O-])cc2)CC1 (stereo not given)	TRPC6 inh -5 | HEK293 MPD ctr-2 inactive | HEK293 MPD ctr 2-2 inactive | TRPC4/MOR mod 12% | TRPC4 ctr inh 2 inactive | TRPC6 block conf inactive
CNC(=O)c1ccc(Nc2nnc(-c3ccc(O)cc3)c3ccccc23)cc1	none
CSc1ccccc1NC(=O)c1ccccc1N(Cc1ccccc1)S(C)(=O)=O	TRPC6 inh -5.2 | HEK293 MPD ctr-2 142% | HEK293 MPD ctr 2-2 inactive | TRPC4/MOR mod 30% | TRPC4 ctr inh 2 inactive | TRPC6 block conf inactive
O=C(NNC(=O)c1sc2ccccc2c1Cl)Nc1ccc(Cl)cc1	none
CC1CCC(C(C)C)C(OCC(O)C[N+]2(C)CCCCC2)C1 (stereo not given)	none
Cc1ccc(C)c(N2CCN(C(=O)c3ccc(CS(=O)(=O)c4ccccc4C)o3)CC2)c1	TRPC6 inh -8.85 | TRPC4 sel inh 2 inactive | TRPC4 spec inactive | HEK293 MPD ctr 2-1 inactive | HEK293 MPD ctr-1 inactive | TRPC6 block conf inactive | TRPC6 act conf inactive
COc1ccc(N2C(=O)CSC23C(=O)N2CCCc4cccc3c42)cc1 (stereo not given)	TRPC6 inh -14 | TRPC4 sel inh 2 inactive | TRPC4 spec inactive | HEK293 MPD ctr 2-1 -29% | HEK293 MPD ctr-1 inactive | TRPC6 block conf 81% | TRPC6 act conf inactive
CN(C)CCNS(=O)(=O)c1ccc(N2CCc3ccccc32)c([N+](=O)[O-])c1	TRPC6 inh -7.17 | HEK293 MPD ctr-2 -129.0% | HEK293 MPD ctr 2-2 inactive | TRPC4/MOR mod -28.0% | TRPC4 ctr inh 2 73.0% | TRPC6 block conf 60.0% | TRPC6 act conf inactive
COc1ccc(C)cc1N=Nc1ccc(O)c2ncccc12	TRPC6 inh -5.1 | HEK293 MPD ctr-2 -135% | HEK293 MPD ctr 2-2 inactive | TRPC4/MOR mod -34% | TRPC4 ctr inh 2 73% | TRPC6 block conf inactive | TRPC6 act conf inactive
N#CC1=C(N)C(C#N)(C#N)C(c2cccnc2)C2CCCC=C12 (stereo not given)	none
Cc1cccc(Nc2c(-c3ccc(O)cc3)nc3ncccn23)c1	TRPC6 inh -5.2 | HEK293 MPD ctr-2 -55% | HEK293 MPD ctr 2-2 inactive | TRPC4/MOR mod -13% | TRPC4 ctr inh 2 56% | TRPC6 block conf inactive | TRPC6 act conf inactive
